# Assay results from ChEMBL document CHEMBL4680175, “Sulfonamide-based ring-fused analogues for CAN508 as novel carbonic anhydrase inhibitors endowed with antitumor activity: Design, synthesis, and in vitro biological evaluation” (Eur J Med Chem, 2020).
# The source made the active and inactive calls. The calls are words filed in the database; no cut-off is given here.
# Tests used:
# Carbonic anhydrase 2 = Carbonic anhydrase 2 (Homo sapiens, UniProt P00918); assay: Inhibition of recombinant human carbonic anhydrase 2 preincubated with enzyme for 15 mins by phenol red dye based stopped flow CO2 hydrase assay
# Carbonic anhydrase 9 = Carbonic anhydrase 9 (Homo sapiens, UniProt Q16790); assay: Inhibition of recombinant human carbonic anhydrase 9 preincubated with enzyme for 15 mins by phenol red dye based stopped flow CO2 hydrase assay
# Carbonic anhydrase 12 = Carbonic anhydrase 12 (Homo sapiens, UniProt O43570); assay: Inhibition of recombinant human carbonic anhydrase 12 preincubated with enzyme for 15 mins by phenol red dye based stopped flow CO2 hydrase assay
# Sequence of Carbonic anhydrase 12 (O43570 whole entry): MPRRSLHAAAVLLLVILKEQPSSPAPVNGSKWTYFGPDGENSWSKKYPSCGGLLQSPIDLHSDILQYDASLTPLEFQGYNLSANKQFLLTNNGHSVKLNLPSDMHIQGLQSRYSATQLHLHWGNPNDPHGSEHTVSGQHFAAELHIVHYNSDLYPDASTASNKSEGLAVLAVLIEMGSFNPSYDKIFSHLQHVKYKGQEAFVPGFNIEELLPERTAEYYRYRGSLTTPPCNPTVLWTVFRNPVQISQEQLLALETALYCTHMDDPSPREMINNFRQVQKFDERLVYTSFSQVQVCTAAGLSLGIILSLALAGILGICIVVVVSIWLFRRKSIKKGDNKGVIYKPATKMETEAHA
# [1] = biological target: Cyclin-dependent kinase 2/cyclin E1 (Homo sapiens, UniProt P24941); assay: Inhibition of CDK2/cyclin E (unknown origin) expressed in baculovirus infected Sf21 insect cells using histone H1 as substrate in presence of [gamma33P]ATP
# CCRF-CEM = assay: Antitumor activity against human CCRF-CEM cells assessed as cell growth inhibition at 10 uM incubated for 48 hrs by sulforhodamine B assay; format: functional; conditions: read-out: GI
# In short: (§1)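 NCI Drug Evaluation Branch protocol: primary single-dose screen at 10 μM across a 57-line human cancer panel. Drug exposure is 48 h. Cell growth and viability are read by sulforhodamine B assay. Data are given as a mean graph of percent growth of treated cells and reported as percentage growth inhibition (GI%).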
# K562 = assay: Antitumor activity against human K562 cells assessed as cell growth inhibition at 10 uM incubated for 48 hrs by sulforhodamine B assay; format: functional; conditions: read-out: GI; in short: as §1
# MOLT-4 = assay: Antitumor activity against human MOLT4 cells assessed as cell growth inhibition at 10 uM incubated for 48 hrs by sulforhodamine B assay; format: functional; conditions: read-out: GI; in short: as §1
# RPMI-8226 = assay: Antitumor activity against human RPMI8226 cells assessed as cell growth inhibition at 10 uM incubated for 48 hrs by sulforhodamine B assay; format: functional; conditions: read-out: GI; in short: as §1
# HOP-92 = assay: Antitumor activity against human HOP92 cells assessed as cell growth inhibition at 10 uM incubated for 48 hrs by sulforhodamine B assay; format: functional; conditions: read-out: GI; in short: as §1
# NCI-H322M = assay: Antitumor activity against human NCI-H322M cells assessed as cell growth inhibition at 10 uM incubated for 48 hrs by sulforhodamine B assay; format: functional; conditions: read-out: GI; in short: as §1
# NCI-H460 = assay: Antitumor activity against human NCI-H460 cells assessed as cell growth inhibition at 10 uM incubated for 48 hrs by sulforhodamine B assay; format: functional; conditions: read-out: GI; in short: as §1
# NCI-H522 = assay: Antitumor activity against human NCI-H522 cells assessed as cell growth inhibition at 10 uM incubated for 48 hrs by sulforhodamine B assay; format: functional; conditions: read-out: GI; in short: as §1
# HCT-116 = assay: Antitumor activity against human HCT116 cells assessed as cell growth inhibition at 10 uM incubated for 48 hrs by sulforhodamine B assay; format: functional; conditions: read-out: GI; in short: as §1
# KM12 = assay: Antitumor activity against human KM12 cells assessed as cell growth inhibition at 10 uM incubated for 48 hrs by sulforhodamine B assay; format: functional; conditions: read-out: GI; in short: as §1
# SF-268 = assay: Antitumor activity against human SF268 cells assessed as cell growth inhibition at 10 uM incubated for 48 hrs by sulforhodamine B assay; format: functional; conditions: read-out: GI; in short: as §1
# SF-539 = assay: Antitumor activity against human SF539 cells assessed as cell growth inhibition at 10 uM incubated for 48 hrs by sulforhodamine B assay; format: functional; conditions: read-out: GI; in short: as §1
# SNB-75 = assay: Antitumor activity against human SNB-75 cells assessed as cell growth inhibition at 10 uM incubated for 48 hrs by sulforhodamine B assay; format: functional; conditions: read-out: GI
# In short: (§2)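 NCI one-dose screen: 57-cell-line panel exposed at 10 μM for 48 h, Drug Evaluation Branch protocol. Growth and viability read by sulforhodamine B; data given as percent growth inhibition from the mean-graph of percent growth of treated cells.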
# U-251 = assay: Antitumor activity against human U251 cells assessed as cell growth inhibition at 10 uM incubated for 48 hrs by sulforhodamine B assay; format: functional; conditions: read-out: GI; in short: as §2
# LOX IMVI = assay: Antitumor activity against human LOX IMVI cells assessed as cell growth inhibition at 10 uM incubated for 48 hrs by sulforhodamine B assay; format: functional; conditions: read-out: GI; in short: as §1
# Malme-3M = assay: Antitumor activity against human MALME-3M cells assessed as cell growth inhibition at 10 uM incubated for 48 hrs by sulforhodamine B assay; format: functional; conditions: read-out: GI; in short: as §1
# CAKI-1 = assay: Antitumor activity against human CAKI-1 cells assessed as cell growth inhibition at 10 uM incubated for 48 hrs by sulforhodamine B assay; format: functional; conditions: read-out: GI; in short: as §1
# SK-MEL-2 = assay: Antitumor activity against human SK-MEL-2 cells assessed as cell growth inhibition at 10 uM incubated for 48 hrs by sulforhodamine B assay; format: functional; conditions: read-out: GI; in short: as §1
# SK-MEL-5 = assay: Antitumor activity against human SK-MEL-5 cells assessed as cell growth inhibition at 10 uM incubated for 48 hrs by sulforhodamine B assay; format: functional; conditions: read-out: GI; in short: as §1
# IGROV-1 = assay: Antitumor activity against human IGROV1 cells assessed as cell growth inhibition at 10 uM incubated for 48 hrs by sulforhodamine B assay; format: functional; conditions: read-out: GI; in short: as §1
# OVCAR-3 = assay: Antitumor activity against human OVCAR-3 cells assessed as cell growth inhibition at 10 uM incubated for 48 hrs by sulforhodamine B assay; format: functional; conditions: read-out: GI; in short: as §1
# OVCAR-8 = assay: Antitumor activity against human OVCAR-8 cells assessed as cell growth inhibition at 10 uM incubated for 48 hrs by sulforhodamine B assay; format: functional; conditions: read-out: GI; in short: as §1
# DU-145 = assay: Antitumor activity against human DU-145 cells assessed as cell growth inhibition at 10 uM incubated for 48 hrs by sulforhodamine B assay; format: functional; conditions: read-out: GI; in short: as §1
# UO-31 = assay: Antitumor activity against human UO-31 cells assessed as cell growth inhibition at 10 uM incubated for 48 hrs by sulforhodamine B assay; format: functional; conditions: read-out: GI; in short: as §2
# PC-3 = assay: Antitumor activity against human PC-3 cells assessed as cell growth inhibition at 10 uM incubated for 48 hrs by sulforhodamine B assay; format: functional; conditions: read-out: GI; in short: as §1
# RXF 393 = assay: Antitumor activity against human RXF 393 cells assessed as cell growth inhibition at 10 uM incubated for 48 hrs by sulforhodamine B assay; format: functional; conditions: read-out: GI; in short: as §1
# SN12C = assay: Antitumor activity against human SN12C cells assessed as cell growth inhibition at 10 uM incubated for 48 hrs by sulforhodamine B assay; format: functional; conditions: read-out: GI; in short: as §1
# MCF7 = assay: Antitumor activity against human MCF7 cells assessed as cell growth inhibition at 10 uM incubated for 48 hrs by sulforhodamine B assay; format: functional; conditions: read-out: GI; in short: as §1
# MDA-MB-231 = assay: Antitumor activity against human MDA-MB-231/ATCC cells assessed as cell growth inhibition at 10 uM incubated for 48 hrs by sulforhodamine B assay; format: functional; conditions: read-out: GI; in short: as §1
# Hs-578T = assay: Antitumor activity against human HS 578T cells assessed as cell growth inhibition at 10 uM incubated for 48 hrs by sulforhodamine B assay; format: functional; conditions: read-out: GI; in short: as §1
# BT-549 = assay: Antitumor activity against human BT-549 cells assessed as cell growth inhibition at 10 uM incubated for 48 hrs by sulforhodamine B assay; format: functional; conditions: read-out: GI; in short: as §1
# T47D = assay: Antitumor activity against human T-47D cells assessed as cell growth inhibition at 10 uM incubated for 48 hrs by sulforhodamine B assay; format: functional; conditions: read-out: GI; in short: as §2
# MDA-MB-468 = assay: Antitumor activity against human MDA-MB-468 cells assessed as cell growth inhibition at 10 uM incubated for 48 hrs by sulforhodamine B assay; format: functional; conditions: read-out: GI; in short: as §1
# NCI/ADR-RES = assay: Antitumor activity against human NCI/ADR-RES cells assessed as cell growth inhibition at 10 uM incubated for 48 hrs by sulforhodamine B assay; format: functional, cell-based; in short: as §1
# NCI-H226 = assay: Antitumor activity against human NCI-H226 assessed as cell growth inhibition at 10 uM incubated for 48 hrs by sulforhodamine B assay; format: functional; conditions: read-out: GI; in short: as §1
SMILES,Ki (Carbonic anhydrase 2),Ki (Carbonic anhydrase 9),Ki (Carbonic anhydrase 12),IC50 [1],inhibition of growth at 10 µM (CCRF-CEM),inhibition of growth at 10 µM (K562),inhibition of growth at 10 µM (MOLT-4),inhibition of growth at 10 µM (RPMI-8226),inhibition of growth at 10 µM (HOP-92),inhibition of growth at 10 µM (NCI-H460),inhibition of growth at 10 µM (NCI-H522),inhibition of growth at 10 µM (HCT-116),inhibition of growth at 10 µM (KM12),inhibition of growth at 10 µM (SF-268),inhibition of growth at 10 µM (SF-539),inhibition of growth at 10 µM (U-251),inhibition of growth at 10 µM (CAKI-1),inhibition of growth at 10 µM (SK-MEL-2),inhibition of growth at 10 µM (SK-MEL-5),inhibition of growth at 10 µM (OVCAR-3),further results
Nc1nn2cc(-c3ccc(Br)cc3)[nH]c2c1/N=N/c1ccc(S(N)(=O)=O)cc1,49.3 nM,44.9 nM,52.8 nM,> 12.5 µM,45%,38%,42%,55%,29%,62%,55%,62%,39%,42%,42%,38%,82%,53%,45%,27%,inhibition of growth at 10 µM (NCI-H322M): 65%; inhibition of growth at 10 µM (SNB-75): 64%; inhibition of growth at 10 µM (LOX IMVI): 64%; inhibition of growth at 10 µM (Malme-3M): 64%; inhibition of growth at 10 µM (IGROV-1): 72%; inhibition of growth at 10 µM (OVCAR-8): 37%; inhibition of growth at 10 µM (DU-145): 47%; inhibition of growth at 10 µM (UO-31): 74%; inhibition of growth at 10 µM (PC-3): 39%; inhibition of growth at 10 µM (RXF 393): 55%; inhibition of growth at 10 µM (SN12C): 58%; inhibition of growth at 10 µM (MCF7): 33%; inhibition of growth at 10 µM (MDA-MB-231): 43%; inhibition of growth at 10 µM (Hs-578T): 54%; inhibition of growth at 10 µM (BT-549): 25%; inhibition of growth at 10 µM (T47D): 46%; inhibition of growth at 10 µM (MDA-MB-468): 51%; Activity (NCI/ADR-RES): inactive
N#Cc1c(-c2ccc(Br)cc2)nc2c(/N=N/c3ccc(S(N)(=O)=O)cc3)c(N)nn2c1N,885 nM,65.7 nM,43.2 nM,> 12.5 µM,104%,64%,98%,114%,69%,63%,61%,75%,48%,44%,61%,59%,47%,57%,54%,45%,inhibition of growth at 10 µM (NCI-H226): 34%; inhibition of growth at 10 µM (NCI-H322M): 25%; inhibition of growth at 10 µM (SNB-75): 43%; inhibition of growth at 10 µM (LOX IMVI): 71%; inhibition of growth at 10 µM (Malme-3M): 42%; inhibition of growth at 10 µM (IGROV-1): 59%; inhibition of growth at 10 µM (OVCAR-8): 53%; inhibition of growth at 10 µM (DU-145): 67%; inhibition of growth at 10 µM (UO-31): 41%; inhibition of growth at 10 µM (PC-3): 62%; inhibition of growth at 10 µM (RXF 393): 58%; inhibition of growth at 10 µM (SN12C): 54%; inhibition of growth at 10 µM (MCF7): 68%; inhibition of growth at 10 µM (MDA-MB-231): 59%; inhibition of growth at 10 µM (Hs-578T): 55%; inhibition of growth at 10 µM (BT-549): 26%; inhibition of growth at 10 µM (T47D): 68%; inhibition of growth at 10 µM (MDA-MB-468): 76%; Activity (NCI/ADR-RES): inactive
N#Cc1c(-c2ccc(Cl)cc2)nc2c(/N=N/c3ccc(S(N)(=O)=O)cc3)c(N)nn2c1N,496 nM,31.3 nM,14.2 nM,> 12.5 µM,65%,28%,82%,58%,29%,21%,29%,34%,75%,23%,25%,30%,26%,24%,31%,25%,inhibition of growth at 10 µM (NCI-H226): 25%; inhibition of growth at 10 µM (OVCAR-8): 25%; inhibition of growth at 10 µM (DU-145): 40%; inhibition of growth at 10 µM (UO-31): 36%; inhibition of growth at 10 µM (PC-3): 38%; inhibition of growth at 10 µM (RXF 393): 29%; inhibition of growth at 10 µM (SN12C): 27%; inhibition of growth at 10 µM (MCF7): 51%; inhibition of growth at 10 µM (MDA-MB-231): 52%; inhibition of growth at 10 µM (Hs-578T): 30%; inhibition of growth at 10 µM (BT-549): 35%; inhibition of growth at 10 µM (T47D): 56%; inhibition of growth at 10 µM (MDA-MB-468): 56%; Activity (NCI/ADR-RES): inactive
